From ChEMBL document CHEMBL1137670, “First occurrence of an IMP metallo-beta-lactamase in Aeromonas caviae: IMP-19 in an isolate from France” (2007)

Key:
[1] = substrate: CO/N=C(\C(=O)N[C@@H]1C(=O)N2C(C(=O)O)=C(COC(N)=O)CS[C@H]12)c1ccco1; experiment: (§1) Activity of Aeromonas caviae A324R metallo-beta-lactamase IMP-19 expressed in Escherichia coli DH5alpha by computerized microacidimetric method
Outline: (§2)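 IMP-19 purified from sonicated recombinant E. coli DH5alpha(pIP19). Purification: SP Sepharose in 50 mM MES-NaOH pH 6.0 with 0–500 mM NaCl gradient, then 5 mM ZnCl2 and Superose 12 in 20 mM MES-NaOH–100 mM NaCl pH 6.0; purity >97% by SDS-PAGE. Km and kcat measured three times by computerized microacidimetry; variation coefficients at most 10%.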

[2] = substrate: CCN1CCN(C(=O)N[C@@H](C(=O)N[C@@H]2C(=O)N3[C@@H]2SC(C)(C)[C@@H]3C(=O)O)c2ccccc2)C(=O)C1=O; experiment: as §1; outline: as §2
[3] = substrate: CO[C@@]1(NC(=O)Cc2cccs2)C(=O)N2C(C(=O)O)=C(COC(N)=O)CS[C@@H]21; experiment: as §1; outline: as §2
[4] = substrate: CC1(C)S[C@@H]2[C@H](NC(=O)[C@H](N)c3ccc(O)cc3)C(=O)N2[C@H]1C(=O)O; experiment: as §1; outline: as §2
[5] = substrate: CC1(C)S[C@@H]2[C@H](NC(=O)[C@H](C(=O)O)c3ccsc3)C(=O)N2[C@H]1C(=O)O; experiment: as §1; outline: as §2
[6] = substrate: C[C@H]1[C@H](NC(=O)/C(=N\OC(C)(C)C(=O)O)c2csc(N)n2)C(=O)N1S(=O)(=O)O; experiment: as §1; outline: as §2
[7] = substrate: CO/N=C(\C(=O)N[C@@H]1C(=O)N2C(C(=O)O)=C(COC(C)=O)CS[C@H]12)c1csc(N)n1; experiment: as §1; outline: as §2
[8] = substrate: C[C@@H](O)[C@H]1C(=O)N2C(C(=O)O)=C(S[C@@H]3CN[C@H](C(=O)N(C)C)C3)[C@H](C)[C@H]12; experiment: as §1; outline: as §2
[9] = substrate: CC(=O)OCC1=C(C(=O)O)N2C(=O)[C@@H](NC(=O)Cc3cccs3)[C@H]2SC1; experiment: as §1; outline: as §2
[10] = substrate: CO/N=C(\C(=O)N[C@@H]1C(=O)N2C(C(=O)[O-])=C(C[n+]3cccc4c3CCC4)CS[C@H]12)c1csc(N)n1; experiment: as §1; outline: as §2
[11] = substrate: CC1(C)S[C@@H]2[C@H](NC(=O)Cc3ccccc3)C(=O)N2[C@H]1C(=O)O; experiment: as §1; outline: as §2
[12] = substrate: CC(C)(O/N=C(\C(=O)N[C@@H]1C(=O)N2C(C(=O)[O-])=C(C[n+]3ccccc3)CS[C@H]12)c1csc(N)n1)C(=O)O; experiment: as §1; outline: as §2
[13] = substrate: C[C@@H](O)[C@H]1C(=O)N2C(C(=O)O)=C(SCCNC=N)C[C@H]12; experiment: as §1; outline: as §2
[14] = substrate: CO/N=C(\C(=O)N[C@@H]1C(=O)N2C(C(=O)O)=C(COC(N)=O)CS[C@H]12)c1ccco1; experiment: (§3) Ratio of Kcat to Km of Aeromonas caviae A324R metallo-beta-lactamase IMP-19 expressed in Escherichia coli DH5alpha by computerized microacidimetric method; outline: as §2
[15] = substrate: CCN1CCN(C(=O)N[C@@H](C(=O)N[C@@H]2C(=O)N3[C@@H]2SC(C)(C)[C@@H]3C(=O)O)c2ccccc2)C(=O)C1=O; experiment: as §3; outline: as §2
[16] = substrate: CO[C@@]1(NC(=O)Cc2cccs2)C(=O)N2C(C(=O)O)=C(COC(N)=O)CS[C@@H]21; experiment: as §3; outline: as §2
[17] = substrate: CC1(C)S[C@@H]2[C@H](NC(=O)[C@H](N)c3ccc(O)cc3)C(=O)N2[C@H]1C(=O)O; experiment: as §3; outline: as §2
[18] = substrate: CC1(C)S[C@@H]2[C@H](NC(=O)[C@H](C(=O)O)c3ccsc3)C(=O)N2[C@H]1C(=O)O; experiment: as §3; outline: as §2
[19] = substrate: CO/N=C(\C(=O)N[C@@H]1C(=O)N2C(C(=O)O)=C(COC(C)=O)CS[C@H]12)c1csc(N)n1; experiment: as §3; outline: as §2
[20] = substrate: C[C@@H](O)[C@H]1C(=O)N2C(C(=O)O)=C(S[C@@H]3CN[C@H](C(=O)N(C)C)C3)[C@H](C)[C@H]12; experiment: as §3; outline: as §2
[21] = substrate: CC(=O)OCC1=C(C(=O)O)N2C(=O)[C@@H](NC(=O)Cc3cccs3)[C@H]2SC1; experiment: as §3; outline: as §2
[22] = substrate: CO/N=C(\C(=O)N[C@@H]1C(=O)N2C(C(=O)[O-])=C(C[n+]3cccc4c3CCC4)CS[C@H]12)c1csc(N)n1; experiment: as §3; outline: as §2
[23] = substrate: CC1(C)S[C@@H]2[C@H](NC(=O)Cc3ccccc3)C(=O)N2[C@H]1C(=O)O; experiment: as §3; outline: as §2
[24] = substrate: CC(C)(O/N=C(\C(=O)N[C@@H]1C(=O)N2C(C(=O)[O-])=C(C[n+]3ccccc3)CS[C@H]12)c1csc(N)n1)C(=O)O; experiment: as §3; outline: as §2
[25] = substrate: C[C@@H](O)[C@H]1C(=O)N2C(C(=O)O)=C(SCCNC=N)C[C@H]12; experiment: as §3; outline: as §2

B1: IMP-19 (Aeromonas caviae), A8QUY6 (protein)
chain: MKKLFVLCVCFLCSITAAGAALPDLKIEKLEEGVYVHTSFEEVNGWGVVSKHGLVVLVNTDAYLIDTPFTATDTEKLVNWFVERGYKIKGTISSHFHSDSTGGIEWLNSQSIPTYASELTNELLKKDGKVQAKNSFSGVSYWLVKNKIEVFYPGPGHTQDNVVVWLPEKKILFGGCFVKPDGLGNLGDANLEAWPKSAKILMSKYVKAKLVVSSHSEIGDASLLKRTWEQAVKGLNESKKPSQPSN
Protein B1 has a Km [1] of 95 µM, a kcat [1] of 16.4 s⁻¹ and a Km [2] of 148 µM. For the same protein, the kcat [2] was 41.2 s⁻¹, the Km [3] was 33 µM and the kcat [3] was 9.7 s⁻¹. For the same protein, the Km [4] was 207 µM, the kcat [4] was 456 s⁻¹ and the Km [5] was 140 µM. The kcat [5] was 683 s⁻¹, the kcat [6] was < 0.1 s⁻¹ and the Km [7] was 61 µM. For the same protein, the kcat [7] was 20.1 s⁻¹, the Km [8] was 7 µM and the kcat [8] was 1 s⁻¹. The Km [9] was 76 µM, the kcat [9] was 11 s⁻¹ and the Km [10] was 48 µM. The kcat [10] was 14.3 s⁻¹, the Km [11] was 206 µM and the kcat [11] was 1010 s⁻¹. The Km [12] was 20 µM, the kcat [12] was 6.4 s⁻¹ and the Km [13] was 100 µM. For the same protein, the kcat [13] was 26.5 s⁻¹, the kcat/Km [14] was 0.17 and the kcat/Km [15] was 0.28. It also gave a kcat/Km [16] of 0.29, a kcat/Km [17] of 2.2 and a kcat/Km [18] of 4.88. For the same protein, the kcat/Km [19] was 0.33, the kcat/Km [20] was 0.14 and the kcat/Km [21] was 0.14. For the same protein, the kcat/Km [22] was 0.3, the kcat/Km [23] was 4.91 and the kcat/Km [24] was 0.32. The kcat/Km [25] was 0.26.
